Experimental data as given in ChEMBL document CHEMBL1152898, “Synthesis and antitumor activity of some new xanthotoxin derivatives” (Eur J Med Chem, 2009).
Converted amounts (≈) assume the structure as drawn. The source made the active and inactive calls. The rule behind the calls is not given here.

Tests used:
HeLa [1] = test: Antitumor activity against human HeLa cells after 72 hrs by MTS assay; assay type: functional, cell-based
Method in brief: (§1)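 HeLa or MCF-7 cells were grown in Eagle's MEM with Earle's salts, 2 mM L-glutamine, 1.0 mM pyruvate, 0.1 mM NEAA and 10% FBS. MCF-7 medium also had 0.01 mg/mL insulin. Cells were seeded at 10⁴/well and dosed at 24 h, giving final 5, 10, 50, 100 µg/mL in 2.5% DMSO. After 72 h, MTS was read at 3 h with pre-reagent absorbance subtracted. Triplicates were compared with 2.5% DMSO controls.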

MCF7 = test: Antitumor activity against human MCF7 cells after 72 hrs by MTS assay; assay type: functional, cell-based; method in brief: as §1
HeLa [2] = test: Antitumor activity against human HeLa cells assessed as cell viability at 100 ug/ml after 72 hrs by MTS assay; assay type: functional; settings: read-out: Activity; method in brief: as §1
HeLa [3] = test: Antitumor activity against human HeLa cells assessed as cell viability at 50 ug/ml after 72 hrs by MTS assay; assay type: functional; settings: read-out: Activity; method in brief: as §1
HeLa [4] = test: Antitumor activity against human HeLa cells assessed as cell viability at 5 ug/ml after 72 hrs by MTS assay; assay type: functional; settings: read-out: Activity; method in brief: as §1
HeLa [5] = test: Antitumor activity against human HeLa cells assessed as cell viability at 10 ug/ml after 72 hrs by MTS assay; assay type: functional; settings: read-out: Activity; method in brief: as §1

SMILES	IC50 (HeLa [1]) [µg/mL]	Activity (MCF7)	viability at 100 µg/mL (HeLa [2]) [%]	viability at 50 µg/mL (HeLa [3]) [%]	viability at 5 µg/mL (HeLa [4]) [%]	viability at 10 µg/mL (HeLa [5]) [%]
CCNC(=S)Nc1c2ccoc2c(OC)c2oc(=O)ccc12	23 (≈ 72.2 µM)	inactive	41	35	101	70
COc1c2occc2c(/N=C/c2cccs2)c2ccc(=O)oc12	7.2 (≈ 22.1 µM)	inactive	28	32	70	53
COc1c2occc2cc2ccc(=O)oc12 [METHOXSALEN]	7.6 (≈ 35.2 µM)	inactive	16	21	62	51
COc1c2occc2c(NC(=S)NCc2ccccc2)c2ccc(=O)oc12	7.5 (≈ 19.7 µM)	inactive	35	34	74	56
COc1c2occc2c(N2C(=O)CSC2c2ccc(Br)cc2)c2ccc(=O)oc12 (stereo not given)	40 (≈ 84.7 µM)	inactive	26	26	82	91
